Sampled rows, rich in hits. Any-hit rate of the full collection: about 3.3%.
Arr AP2 block: human beta-arrestin and AP2 interaction inhibition; FITC-arrestin peptide / GST-AP2 beads, flow cytometry; AP2 beta2 appendage carries R879A mutation; inhibition, % at 10 µM; hit rate 0.31% among 340,000; AID 504490;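 active = inhibition above a set limit, near 3 SD of compounds lacking own fluorescence, cut at about 54% in these data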;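 note: plate controls were DMSO wells for no effect and 5 µM unlabelled arrestin peptide for full effect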
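Assay system: GST-AP2 R879A bound to glutathione beads, E. coli-expressed; Medium: PBS with 0.05% Tween 20 and 0.1% BSA; Also added: fluorescein-tagged arrestin peptide at 50 nM final; Timing: 12 min plus 1 h, RT; Measured by: flow cytometry, FL1 (488/535 nm); Evaluation: percent drop in bead-associated FITC signal.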
PfM18AAP inh-1: PfM18AAP enzyme inhibition | hit rate 1.2% among 290,000 | recombinant PfM18AAP, H-Glu-NHMec fluorogenic cleavage | inhibition, % at 7.35 µM;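 active = inhibition above the campaign mean inhibition over all tested compounds plus 3 SD, cut at about 28% in these data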;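 note: 0% = plate median of test compound wells and 100% = 2 mM ZnCl2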
Hep lipid drop: modulators of hepatic lipid droplet formation. AML12 mouse hepatocytes, oleate lipid droplets, BODIPY imaging. inhibition, % at 6.5 µM. hit rate 0.4% among 240,000. AID 1656;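 active = lipid droplet intensity inhibited by at least 50%, with more than 500 cells counted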
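Material: mouse AML12 hepatocyte cell line, fixed after treatment; Timing: compound with oleate, overnight; Technique: high-content imaging of BODIPY-stained droplets and DAPI nuclei; Probe or stimulus: oleate, 100 µM final; Dosing: compound at 6.5 µM only.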
NRP1-CendR mod: alters CendR peptide binding to human NRP-1; inhibition, % at 25 µM; FAM-RPARPAR peptide binding to NRP-1, fluorescence polarization; AID 602438; hit rate 0.85% among 360,000;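 active = inhibition or corrected inhibition above about 18%, plus a signal ratio from 0.5 to 1.5, limit read from the data, passing the limit was not always enough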
HGIII-sPLA2 inh: Blocks human group III sPLA2 activity; Q9NZ20; QFRET BODIPY PC-A2 liposome hydrolysis, fluorescence; inhibition, % at 12.2 µM; hit rate 0.56% among 370,000; AID 743126;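 active = inhibition above mean plus 3 SD of compounds lying within the high and low control bounds, cut at about 19% in these data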;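 note: 0% = median of test compound wells and 100% = no enzyme DMSO wells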
Target sequence (Q9NZ20 whole entry, looked up): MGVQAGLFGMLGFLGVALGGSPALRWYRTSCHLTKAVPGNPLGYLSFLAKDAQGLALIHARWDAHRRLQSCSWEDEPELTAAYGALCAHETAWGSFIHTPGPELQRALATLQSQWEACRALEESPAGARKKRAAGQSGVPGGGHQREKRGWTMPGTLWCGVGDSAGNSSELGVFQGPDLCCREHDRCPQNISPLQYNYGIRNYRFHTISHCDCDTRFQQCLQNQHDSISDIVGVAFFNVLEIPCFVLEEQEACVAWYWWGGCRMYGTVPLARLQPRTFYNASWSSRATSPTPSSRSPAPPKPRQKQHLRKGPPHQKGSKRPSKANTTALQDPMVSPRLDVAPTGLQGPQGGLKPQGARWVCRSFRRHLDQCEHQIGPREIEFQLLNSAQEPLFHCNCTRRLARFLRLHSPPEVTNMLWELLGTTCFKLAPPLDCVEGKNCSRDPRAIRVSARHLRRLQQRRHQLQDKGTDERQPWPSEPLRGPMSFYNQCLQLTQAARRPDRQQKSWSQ
m5-HT2A agonist: mouse HTR2A agonism via beta-arrestin recruitment; P35363; CHO-K1 mHTR2A beta-arrestin complementation, luminescence; percent of 30 µM serotonin response; activation, % at 7.6 µM; hit rate 0.66% among 360,000; AID 624169;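 active = activation above a run cutoff, the mean activation of all tested compounds plus 3 SD, cut at about 14% in these data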;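 note: 0% = plate median of compound wells and 100% = 30 µM serotonin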
PfM18AAP inh-2: PfM18AAP inhibition, confirmation. shares compounds with PfM18AAP inh-1. recombinant PfM18AAP, H-Glu-NHMec fluorogenic cleavage. inhibition, % at 7.35 µM. hit rate 28% among 2,400. AID 2170;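 active = mean inhibition over replicate wells above the hit cutoff set for the earlier primary screen, cut at about 29% in these data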;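 note: 0% = median of test compound wells and 100% = 2 mM ZnCl2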
CTSL1 counter: Cathepsin L (human) inhibition, confirmation; inhibition, % at 5.96 µM; 2,400 tested, under 10 active; shares compounds with PfM18AAP inh-1; purified cathepsin L1, Z-Leu-Arg-MCA fluorescence;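 active = average inhibition across replicates above the hit cutoff set in the earlier primary screen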;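 note: 0% = median of test compound wells and 100% = Z-Phe-Ala-diazomethylketone 1 µM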
An asterisk follows results filed as active.

`CC(=O)/C(=N/Nc1cccc(C)c1)N1CCOCC1` gave Arr AP2 block -1, PfM18AAP inh-1 42*, Hep lipid drop -11, NRP1-CendR mod 4, HGIII-sPLA2 inh -3, m5-HT2A agonist 0, PfM18AAP inh-2 -68 and CTSL1 counter 27*.
Screening O=C1c2ccccc2NC(c2ccc(O)c(O)c2)N1c1ccccc1Cl (stereo not given) returned Arr AP2 block 0, PfM18AAP inh-1 57*, Hep lipid drop 1, NRP1-CendR mod 4, HGIII-sPLA2 inh 1, m5-HT2A agonist 1, PfM18AAP inh-2 56* and CTSL1 counter -2.
Screening COc1ccc(NS(=O)(=O)c2cc([N+](=O)[O-])ccc2N/N=C/c2c(C)[nH]c3ccccc23)cc1 returned Arr AP2 block -7, NRP1-CendR mod -97, HGIII-sPLA2 inh -4 and m5-HT2A agonist 1.
For O=C(NNC(=O)c1ccc[nH]1)Nc1cc(Cl)cc(Cl)c1 the results were Arr AP2 block 7, PfM18AAP inh-1 50*, Hep lipid drop -1, NRP1-CendR mod -14, HGIII-sPLA2 inh -1, m5-HT2A agonist -4, PfM18AAP inh-2 29* and CTSL1 counter -3.
Screening N#CCC(=O)N/N=C/c1ccc(Cl)cc1 returned Arr AP2 block -5, PfM18AAP inh-1 26, Hep lipid drop 6, NRP1-CendR mod -14, HGIII-sPLA2 inh -17 and m5-HT2A agonist -3.
For O=C(CCC(=O)OCC(=O)c1ccc([N+](=O)[O-])cc1)NC1CCCCC1 the results were Arr AP2 block 4, PfM18AAP inh-1 34*, Hep lipid drop 1, NRP1-CendR mod -4, HGIII-sPLA2 inh 11, m5-HT2A agonist -2, PfM18AAP inh-2 -8 and CTSL1 counter -12.
For COc1ccc(-c2cnc3c(NC(C)=O)cc(-c4ccc(S(C)(=O)=O)cc4)cn23)cc1OC the results were NRP1-CendR mod -4, HGIII-sPLA2 inh 9 and m5-HT2A agonist 10.
CC(C)n1nnnc1C1(C)CSCC(=O)N1Cc1cccc(F)c1 (stereo not given) was read as HGIII-sPLA2 inh 0.
Cc1cc(NNC(=O)Nc2cccc(Cl)c2)nc2c1c(C)nn2C was read as PfM18AAP inh-1 39*, Hep lipid drop -10, PfM18AAP inh-2 28 and CTSL1 counter 3.
Screening CC(=O)Nc1ccc(NS(=O)(=O)c2c(Cl)cccc2Cl)cc1 returned Arr AP2 block 38, PfM18AAP inh-1 3, Hep lipid drop -18, NRP1-CendR mod 4, HGIII-sPLA2 inh -5 and m5-HT2A agonist 5.
Screening Cc1ccc(-c2ccc(/C=N/c3ncn[nH]3)o2)cc1Cl returned Arr AP2 block 2, PfM18AAP inh-1 37*, Hep lipid drop -10, NRP1-CendR mod -10, HGIII-sPLA2 inh 2, m5-HT2A agonist 4, PfM18AAP inh-2 43* and CTSL1 counter 2.
`Cc1cc(SCC(=O)c2ccc(O)c(O)c2)n2nc(C)c(-c3ccccc3)c2n1` gave Arr AP2 block 6, PfM18AAP inh-1 57*, Hep lipid drop 0, NRP1-CendR mod -52, HGIII-sPLA2 inh 1, m5-HT2A agonist 3, PfM18AAP inh-2 37* and CTSL1 counter -5.
`CCOC(=O)c1ccc(NC(=O)Nn2cnnc2)cc1` gave Arr AP2 block 3, PfM18AAP inh-1 72*, Hep lipid drop -2, NRP1-CendR mod 0, HGIII-sPLA2 inh 0, m5-HT2A agonist 4, PfM18AAP inh-2 64* and CTSL1 counter 1.
`COc1cc(OC)cc(C(=O)n2cnnc2N)c1` gave Arr AP2 block -2, PfM18AAP inh-1 53*, Hep lipid drop 6, NRP1-CendR mod -28, HGIII-sPLA2 inh 10, m5-HT2A agonist 5, PfM18AAP inh-2 49* and CTSL1 counter 0.
`CCN(CC(=O)Nc1ccc(NC(C)=O)cc1)C(=O)CSCC(=O)Nc1ccc(C)cc1` gave Arr AP2 block -6, NRP1-CendR mod 4, HGIII-sPLA2 inh -3 and m5-HT2A agonist 1.
`OCCN(Cc1ccccc1)Cc1cccc(F)c1` gave Arr AP2 block -7, PfM18AAP inh-1 0, Hep lipid drop -9, NRP1-CendR mod -7, HGIII-sPLA2 inh 6 and m5-HT2A agonist 1.
Screening Nn1cnnc1N/N=C/c1ccccc1C(F)(F)F returned Arr AP2 block -16, PfM18AAP inh-1 48*, NRP1-CendR mod 9, HGIII-sPLA2 inh -2, m5-HT2A agonist 4, PfM18AAP inh-2 -31 and CTSL1 counter 2.
For COc1cccc(C(=O)Nc2ccc3c(c2)OC[C@H](C)N(CCc2ccccc2)C[C@@H](C)[C@@H](OC)CN(C)C3=O)c1 the results were NRP1-CendR mod 0, HGIII-sPLA2 inh -5 and m5-HT2A agonist 8.
For CC(C)CN(C(=O)CSc1nc2ccccc2o1)c1c(N)n(Cc2ccccc2)c(=O)[nH]c1=O the results were Arr AP2 block -3, NRP1-CendR mod -6, HGIII-sPLA2 inh -5 and m5-HT2A agonist 6.
Screening Nn1cnnc1N/N=C/c1cccc(Cl)c1Cl returned Arr AP2 block 7, PfM18AAP inh-1 52*, Hep lipid drop -3, NRP1-CendR mod 1, HGIII-sPLA2 inh -2, m5-HT2A agonist -10, PfM18AAP inh-2 -46 and CTSL1 counter 4.
CCOC(=O)COc1ccc(C(c2c(C)[nH][nH]c2=O)c2c(C)[nH][nH]c2=O)cc1 was read as Arr AP2 block 3, PfM18AAP inh-1 34*, Hep lipid drop 4, NRP1-CendR mod -2, HGIII-sPLA2 inh -26, m5-HT2A agonist -2, PfM18AAP inh-2 -3 and CTSL1 counter 0.
`O=C(N/N=C/c1ccccn1)c1cc(C2CC2)[nH]n1` gave Arr AP2 block -18, PfM18AAP inh-1 4, Hep lipid drop 6, NRP1-CendR mod -9, HGIII-sPLA2 inh 1 and m5-HT2A agonist -4.
For COCCCn1c(=O)c2ccccc2n2c(=S)[nH]nc12 the results were Arr AP2 block -6, PfM18AAP inh-1 35*, Hep lipid drop 5, NRP1-CendR mod -5, HGIII-sPLA2 inh 13, m5-HT2A agonist 2, PfM18AAP inh-2 25 and CTSL1 counter 2.
For NC(Cc1ccc(Cl)cc1)c1csc(Nc2ccc(S(N)(=O)=O)cc2)n1 (stereo not given) the results were NRP1-CendR mod -7, HGIII-sPLA2 inh 2 and m5-HT2A agonist 5.
For CC1=C(C(=O)OCc2ccccc2)C(c2ccc([N+](=O)[O-])cc2)NC(=O)N1CCCCCC(=O)O (stereo not given) the results were Arr AP2 block -6, PfM18AAP inh-1 4, Hep lipid drop -2, NRP1-CendR mod 2, HGIII-sPLA2 inh -3 and m5-HT2A agonist 1.
For CCCCC[C@@H](C)N1C[C@@H](COCc2ccccc2)Oc2cc(N3CCC[C@@H]3CO)ccc2S1(=O)=O the results were NRP1-CendR mod -1, HGIII-sPLA2 inh -3 and m5-HT2A agonist 1.

Source: PubChem BioAssay
